Laboratory results as given in ChEMBL document CHEMBL1123939, “Evaluation of isomeric 4-(chlorohydroxyphenyl)-1,2,3,4-tetrahydroisoquinolines as dopamine D-1 antagonists” (J Med Chem, 1987).
Calls of active or inactive are those of the source. The rule behind the calls is not given here.

What was measured:
Assay type in all cases: protein assay
[1] = molecular target: T1, Adenylate cyclase (Rattus norvegicus) (UniProt D4A3N4+P26770+Q04400+P26769+Q03343+P40146+Q8CFM9+P21932); assay: Inhibition of dopamine sensitive adenylate cyclase at 10 uM; No inhibition
[2] = molecular target: T1, Adenylate cyclase (Rattus norvegicus); assay: Inhibition of dopamine sensitive adenylate cyclase at 100 uM; No inhibition
[3] = molecular target: T1, Adenylate cyclase (Rattus norvegicus); assay: Inhibition of dopamine sensitive adenylate cyclase at 1 uM; […]
[4] = molecular target: T1, Adenylate cyclase (Rattus norvegicus); assay: Inhibition of dopamine sensitive adenylate cyclase at 10 uM
[5] = molecular target: T1, Adenylate cyclase (Rattus norvegicus); assay: Inhibition of dopamine sensitive adenylate cyclase at 100 uM
[6] = molecular target: T1, Adenylate cyclase (Rattus norvegicus); assay: Inhibition of dopamine sensitive adenylate cyclase at 30 uM
[7] = molecular target: T1, Adenylate cyclase (Rattus norvegicus); assay: Inhibition of dopamine sensitive adenylate cyclase at 0.01 uM
In short: (§1)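 Rat retinas homogenized in 150 vol/wt 2.0 mM Tris-HCl pH 7.4 with 2 mM EDTA. Incubated 20 min, 30 °C. Stopped with SDS/ATP/cyclic AMP containing [3H]cyclic AMP, then heated 85 °C, 2 min.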

[8] = molecular target: T1, Adenylate cyclase (Rattus norvegicus); assay: Inhibition of dopamine sensitive adenylate cyclase at 1 uM; in short: as §1
[9] = molecular target: T1, Adenylate cyclase (Rattus norvegicus); assay: Inhibition of dopamine sensitive adenylate cyclase at 0.1 uM; in short: as §1

inhibition [7] [%] | inhibition [8] [%] | inhibition [9] [%] | SMILES | inhibition [1] | inhibition [2] | inhibition [3] | inhibition [4] [%] | inhibition [5] [%] | inhibition [6] [%]
 |  |  | Oc1ccc(C2CNCc3ccccc32)cc1Cl (stereo unspecified) | inactive | inactive | inactive |  |  | 
 |  |  | Oc1cc(C2CNCc3ccccc32)ccc1Cl (stereo unspecified) |  |  | inactive | 8.9 | 26.3 | 
 |  |  | CN1Cc2ccccc2C(c2ccc(Cl)c(O)c2)C1 (stereo unspecified) |  |  | inactive | 21 | 57.9 | 45.1
 |  |  | Oc1cccc(C2CNCc3ccccc32)c1 (stereo unspecified) |  |  | inactive | 8.8 | 22.9 | 
23.2 | 74.3 | 59.9 | CN1CCc2cc(Cl)c(O)cc2[C@@H](c2ccccc2)C1 |  |  |  |  |  | 
